Test results: ChEMBL document CHEMBL3994593, “Diterpenoids of the Cassane Type from Caesalpinia decapetala” (J Nat Prod, 2016)

Columns and labels:
Format in all cases: functional, cell-based
[1] = tested on: A2780; test: Cytotoxicity against human A2780 cells assessed as reduction in cell viability after 48 hrs by MTT assay; settings: A2780, 48 h
How it was run: (§1)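 Cells grown in RPMI 1640 with 10% FBS, penicillin/streptomycin, at 37 °C, 5% CO2. Seeded at 5000 cells/well, compounds added after 24 h, then 48 h incubation; MTT formazan read at 570 nm. Five concentrations (50, 25, 10, 2.5, 1 μM), 0.5% DMSO final, triplicate experiments; IC50 as mean ± SEM. Gemcitabine and cisplatin as positive controls.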

[2] = tested on: B16; test: Cytotoxicity against mouse B16 cells assessed as reduction in cell viability after 48 hrs by MTT assay; settings: B16, 48 h; how it was run: as §1
[3] = tested on: Panc02; test: Cytotoxicity against mouse Panc02 cells assessed as reduction in cell viability after 48 hrs by MTT assay; settings: Panc02, 48 h; how it was run: as §1
[4] = tested on: T-cell; test: Cytotoxicity against ConA-stimulated Balb/c mouse T cells assessed as reduction in cell viability after 48 hrs by MTT assay
How it was run: (§2)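 Splenocytes from three male Balb/c mice (4−6 weeks); T and B cells enriched on nylon-wool column, stimulated with 5 μg/mL ConA (T) or 10 μg/mL LPS (B). Then handled as the tumor-cell MTT assay: 48 h exposure, 570 nm read, five concentrations 1–50 μM, 0.5% DMSO final, triplicate. Cyclosporin A and mycophenolate mofetil as positive controls.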

[5] = tested on: B-cell; test: Cytotoxicity against LPS-stimulated Balb/c mouse B cells assessed as reduction in cell viability after 48 hrs by MTT assay; how it was run: as §2
[6] = tested on: SW1990; test: Cytotoxicity against human SW1990 cells assessed as reduction in cell viability after 48 hrs by MTT assay; settings: SW1990, 48 h; how it was run: as §1
[7] = tested on: HepG2; test: Cytotoxicity against human HepG2 cells assessed as reduction in cell viability after 48 hrs by MTT assay; settings: HepG2, 48 h; how it was run: as §1

Row | SMILES | IC50 [1] | IC50 [2] | IC50 [3] | IC50 [4] | IC50 [5] | IC50 [6] | IC50 [7]
1 | COC(=O)[C@]1(C)CCC[C@]23C(O)O[C@H](C[C@H]4[C@@H](C)c5ccoc5C[C@@H]42)[C@H]31 (some centres not stated) | > 10 µM | > 10 µM | > 10 µM | > 10 µM | > 10 µM |  | 
2 | COC(=O)[C@@]1(C)[C@@H]2CC[C@@H]3[C@@H]4[C@@H](OC[C@@]42CC[C@@H]1O)c1occc1[C@@H]3C | > 10 µM | > 10 µM | > 10 µM | > 10 µM | > 10 µM | 2.9 to 8.9 µM | 
3 | COC(=O)[C@]1(C)[C@@H](O)CC[C@@]23C(=O)O[C@H]4c5occc5[C@H](C)[C@H](CC[C@@H]12)[C@H]43 | > 10 µM | > 10 µM | > 10 µM | > 10 µM | > 10 µM | 2.9 to 8.9 µM | 
4 | COC(=O)[C@]1(C)CCC[C@]23CO[C@H]4c5occc5[C@H](C)[C@@H]([C@H]42)[C@@H](OC(C)=O)C[C@H]31 | > 10 µM | > 10 µM | > 10 µM | > 10 µM | > 10 µM |  | 
5 | COC(=O)[C@]1(C)CCC[C@@]2(COC(C)=O)[C@H]1[C@H](O)C[C@H]1[C@@H](C)C3=CC(=O)O[C@]3(OC)C[C@@H]12 | > 10 µM | > 10 µM | > 10 µM | > 10 µM | > 10 µM |  | 
6 | COC(=O)[C@]1(C)CCC[C@@]2(COC(C)=O)[C@H]1[C@H](O)C[C@H]1[C@@H](C)c3ccoc3C[C@@H]12 | > 10 µM | > 10 µM | > 10 µM | > 10 µM | > 10 µM | 2.9 to 8.9 µM | 3.9 µM
7 | C=C1CC[C@@H]2[C@](C)(CCC[C@]2(C)C(=O)O)[C@H]1CC(=O)/C(C)=C/CO | > 10 µM | > 10 µM | > 10 µM | > 10 µM | > 10 µM |  | 
8 | COC(=O)[C@]1(C)[C@@H](OC(C)=O)CC[C@@]23C(=O)O[C@H]4c5occc5[C@H](C)[C@H](CC[C@@H]12)[C@H]43 | > 10 µM | > 10 µM | > 10 µM | > 10 µM | > 10 µM |  | 
9 | COC(=O)[C@]1(C)[C@@H](OC(C)=O)CC[C@@]23CO[C@H]4c5occc5[C@H](C)[C@H](CC[C@H]21)[C@H]43 | > 10 µM | > 10 µM | > 10 µM | > 10 µM | > 10 µM |  | 
10 | COC(=O)[C@]1(C)CCC[C@]23CO[C@H]4c5occc5[C@H](C)[C@@H]([C@H]42)[C@@H](O)C[C@H]31 | > 10 µM | > 10 µM | > 10 µM | > 10 µM | > 10 µM | 2.9 to 8.9 µM | 
11 | COC(=O)[C@@]1(C)[C@@H](OC(C)=O)CC[C@]2(C(=O)O)[C@H]3Cc4occc4[C@H](C)[C@@H]3CC[C@@H]12 | > 10 µM | > 10 µM | > 10 µM | > 10 µM | > 10 µM |  | 
12 | COC(=O)[C@]1(C)CCC[C@]2(COC(C)=O)c3cc4occc4c(C)c3C[C@@H](OC(C)=O)[C@H]21 | > 10 µM | > 10 µM | > 10 µM | > 10 µM | > 10 µM | 2.9 to 8.9 µM | 
13 | C=C1CC[C@@H]2[C@](C)(CCC[C@]2(C)C(=O)O)[C@H]1/C=C/C(C)=O | > 10 µM | > 10 µM | > 10 µM | > 10 µM | > 10 µM |  | 
14 | Nc1ccn([C@@H]2O[C@H](CO)[C@@H](O)C2(F)F)c(=O)n1 [GEMCITABINE] |  |  |  |  |  | 2.3 µM | 
